The source of these data is ChEMBL document CHEMBL3352339, “Implications of N-capped urea/thiourea and C-capped 3-(1-piperazinyl)-1,2-benzisothiazole with bridging Gly-Val/Phe-Gly-Val-Pro as therapeutic targets” (Eur J Med Chem, 2014).

Starred links: 1 amine or outer side, 2 acyl side, 3 side chain; linkers in the order of their positions; H or OH if unused. Residues, ends and D or L forms follow the SMILES beside them. *: point of attachment. X1 = c1ccc2c(N3CCN(*)CC3)nsc2c1; NH(3-MeOPh) = COc1cccc(N*)c1; X4 = COc1cccc(NC(=S)*)c1; X5 = COc1ccccc1NC(=S)*; Boc = CC(C)(C)OC(=O)*; CO = O=C([*:1])[*:2]

The subject of one data set is Fusarium oxysporum. The data set is described as follows: Antifungal activity against Fusarium oxysporum at 50 ug/mL incubated for 3 days by agar well diffusion method. The class given is functional. Conditions: 72 h, read-out: IZ; call rule not given here. Put shortly:
(§1)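 Fungal growth inhibition measured by agar well diffusion, with bavistin as the reference. Records the mean inhibition-zone diameter (mm) around each well.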

A further data set relates to Aspergillus niger. Put plainly: Antifungal activity against Aspergillus niger at 50 ug/mL incubated for 3 days by agar well diffusion method. Type of data set: functional. The settings on record: 72 h, read-out: IZ. Summed up: as §1
Another data set concerns Escherichia coli. The data set is described as follows: Antibacterial activity against Escherichia coli at 50 ug/mL incubated for 24 hrs by agar well diffusion method. The class given is functional. Conditions: read-out: IZ. Put shortly: (§2)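 Agar well diffusion against the bacterial isolate, with streptomycin as the reference drug. Read-out is the average diameter (mm) of the growth-inhibition zone around the well.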
In general terms: In agar diffusion tests the substance spreads into inoculated agar from a disc or well.

Another data set has as its target Urease (Canavalia ensiformis, UniProt P07374). The data set is described as follows: Inhibition of jack bean urease assessed as reduction in ammonia production incubated at 30 degC for 15 mins by indophenol method. Put shortly: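 Inhibition of jack bean urease, with thiourea as the reference standard. IC50 values are the average of triplicate runs.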
The next data set relates to Fusarium verticillioides. Put plainly: Antifungal activity against Fusarium moniliforme at 50 ug/mL incubated for 3 days by agar well diffusion method. Conditions: 72 h, read-out: IZ. Type of data set: functional. Summed up:
as §1

The next data set concerns Staphylococcus. Put plainly: Antibacterial activity against Coagulase positive Staphylococcus at 50 ug/mL incubated for 24 hrs by agar well diffusion method. The class given is functional. The settings on record: read-out: IZ. Summed up: as §2
In a further data set the test system is Aspergillus flavus. The data set is described as follows: Antifungal activity against Aspergillus flavus at 50 ug/mL incubated for 3 days by agar well diffusion method. Type of data set: functional. Conditions: 72 h, read-out: IZ. Put shortly:
as §1

Another data set concerns Xanthomonas oryzae. The data set is described as follows: Antibacterial activity against Xanthomonas oryzae at 50 ug/mL incubated for 24 hrs by agar well diffusion method. Type of data set: functional. The settings on record: read-out: IZ.
A short description of data set [1]: Antiglycation activity using bovine serum albumin incubated at 37 degC for 7 days by spectrofluorimetry. Type of data set: physicochemical. Put shortly:
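Glycation of bovine serum albumin, with rutin as the reference standard. IC50 values are averages of triplicate runs.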

Data set [2] can be described thus: Inhibition of sheep stomach parietal cells gastric H+/K+-ATPase activity assessed as reduction in inorganic phosphorus production by Fiske Subbarow's method. The class given is tissue-based, Ovis aries. Put shortly:
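Inhibition of purified H+/K+-ATPase, with omeprazole as the reference. IC50 is the mean of triplicate runs.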

Urease, sequence (P07374 whole entry, the tested form may be a part): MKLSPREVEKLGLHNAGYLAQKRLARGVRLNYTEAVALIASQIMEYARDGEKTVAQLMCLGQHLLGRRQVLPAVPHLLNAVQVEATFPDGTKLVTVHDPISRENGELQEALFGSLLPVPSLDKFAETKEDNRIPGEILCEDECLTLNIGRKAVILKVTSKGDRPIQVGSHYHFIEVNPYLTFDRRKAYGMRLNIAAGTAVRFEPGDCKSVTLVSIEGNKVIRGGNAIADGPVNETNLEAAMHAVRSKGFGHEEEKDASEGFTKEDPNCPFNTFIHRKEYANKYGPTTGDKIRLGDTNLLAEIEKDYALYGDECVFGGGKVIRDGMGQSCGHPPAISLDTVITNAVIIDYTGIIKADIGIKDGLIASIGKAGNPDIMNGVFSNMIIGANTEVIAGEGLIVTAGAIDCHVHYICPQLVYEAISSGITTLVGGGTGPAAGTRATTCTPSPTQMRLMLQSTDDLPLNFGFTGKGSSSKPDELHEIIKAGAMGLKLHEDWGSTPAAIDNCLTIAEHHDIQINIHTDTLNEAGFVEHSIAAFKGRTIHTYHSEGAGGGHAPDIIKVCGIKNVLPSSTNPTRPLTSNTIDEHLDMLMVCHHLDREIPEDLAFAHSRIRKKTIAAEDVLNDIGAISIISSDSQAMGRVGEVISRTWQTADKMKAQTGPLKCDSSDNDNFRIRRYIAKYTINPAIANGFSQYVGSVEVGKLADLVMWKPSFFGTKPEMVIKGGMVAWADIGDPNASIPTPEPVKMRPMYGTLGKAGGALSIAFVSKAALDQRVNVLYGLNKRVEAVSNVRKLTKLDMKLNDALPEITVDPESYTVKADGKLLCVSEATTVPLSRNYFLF

In general, IC50 refers to the midpoint of a concentration-inhibition curve. Take `CC(C)[C@H](NC(=O)CNC(=O)[C@H](Cc1ccccc1)NC(=O)CNC(=O)OC(C)(C)C)C(=O)N1CCC[C@H]1C(=O)N1CCN(c2nsc3ccccc23)CC1` (Boc-GFGVP-X1): the zone of inhibition at 50 µg/mL turned out to be 7 mm in the data set on Fusarium oxysporum; 6 mm in the data set on Aspergillus niger; 8 mm in the data set with Escherichia coli; 7 mm in the data set with Fusarium verticillioides; 6 mm in the data set with Staphylococcus; 7 mm with Aspergillus flavus. Further, in the data set on Xanthomonas oryzae, the zone of inhibition at 50 µg/mL worked out at 7 mm. In addition, the IC50 is 255 µM at Urease, 235 µM in [1] and “Not Active” in data set [2].

Turning to `COc1cccc(NC(=S)NCC(=O)N[C@@H](Cc2ccccc2)C(=O)NCC(=O)N[C@H](C(=O)N2CCC[C@H]2C(=O)N2CCN(c3nsc4ccccc34)CC2)C(C)C)c1` (X4-GFGVP-X1), the zone of inhibition at 50 µg/mL with Fusarium oxysporum was found to be 23 mm; in the data set with Aspergillus niger, 24 mm; with Escherichia coli, 21 mm; in the data set on Fusarium verticillioides, 24 mm; in the data set on Staphylococcus it was 20 mm; in the data set with Aspergillus flavus it was 23 mm. Also, in the data set on Xanthomonas oryzae, the zone of inhibition at 50 µg/mL is 19 mm. The IC50 at Urease came to 19 µM; in [1] it was 20 µM; in data set [2] (read-out: IC50) it was 38 µM.

Take `COc1cccc(NC(=S)NCC(=O)N[C@H](C(=O)NCC(=O)N[C@H](C(=O)N2CCC[C@H]2C(=O)N2CCN(c3nsc4ccccc34)CC2)C(C)C)C(C)C)c1` (X4-GVGVP-X1): the zone of inhibition at 50 µg/mL was 19 mm in the data set with Fusarium oxysporum; 16 mm with Aspergillus niger; 17 mm in the data set on Escherichia coli; 19 mm in the data set on Fusarium verticillioides; 18 mm in the data set on Staphylococcus; 18 mm with Aspergillus flavus. Further, the zone of inhibition at 50 µg/mL in the data set on Xanthomonas oryzae was 16 mm. The IC50 is 23 µM on Urease, 23 µM in data set [1] and 36 µM in data set [2] (read-out: IC50).

As for `COc1ccccc1NC(=S)NCC(=O)N[C@@H](Cc1ccccc1)C(=O)NCC(=O)N[C@H](C(=O)N1CCC[C@H]1C(=O)N1CCN(c2nsc3ccccc23)CC1)C(C)C` (X5-GFGVP-X1), the zone of inhibition at 50 µg/mL in the data set on Fusarium oxysporum was 24 mm; in the data set with Aspergillus niger it was 24 mm; with Escherichia coli it was 24 mm; with Fusarium verticillioides, 26 mm; in the data set with Staphylococcus it was 24 mm; in the data set on Aspergillus flavus, 25 mm. Besides, the zone of inhibition at 50 µg/mL in the data set on Xanthomonas oryzae was 22 mm. Moreover, the results for the IC50 (at Urease; in data set [1]; in data set [2] (read-out: IC50)) were 18 µM, 19 µM and 46 µM, respectively.

`COc1ccccc1NC(=S)NCC(=O)N[C@H](C(=O)NCC(=O)N[C@H](C(=O)N1CCC[C@H]1C(=O)N1CCN(c2nsc3ccccc23)CC1)C(C)C)C(C)C` (X5-GVGVP-X1): the zone of inhibition at 50 µg/mL in the data set with Fusarium oxysporum amounted to 22 mm; in the data set with Aspergillus niger, 20 mm; with Escherichia coli, 21 mm; in the data set on Fusarium verticillioides, 23 mm; with Staphylococcus, 20 mm; in the data set on Aspergillus flavus, 22 mm. The zone of inhibition at 50 µg/mL in the data set with Xanthomonas oryzae came out at 19 mm. For the same compound, the values for the IC50 (on Urease; in data set [1]; in data set [2] (read-out: IC50)) were 20 µM, 20 µM and 40 µM, respectively.

`COc1cccc(NC(=O)NCC(=O)N[C@@H](Cc2ccccc2)C(=O)NCC(=O)N[C@H](C(=O)N2CCC[C@H]2C(=O)N2CCN(c3nsc4ccccc34)CC2)C(C)C)c1` ({NH(3-MeOPh)-CO}-GFGVP-X1): the zone of inhibition at 50 µg/mL in the data set with Fusarium oxysporum worked out at 22 mm; in the data set with Aspergillus niger, 20 mm; in the data set with Escherichia coli, 19 mm; in the data set on Fusarium verticillioides, 22 mm; in the data set with Staphylococcus, 20 mm; in the data set with Aspergillus flavus it was 21 mm. For the same compound, the zone of inhibition at 50 µg/mL with Xanthomonas oryzae stood at 18 mm. The half-maximal inhibitory concentration (IC50) on Urease worked out at 23 µM; in data set [1], 23 µM; in data set [2] (read-out: IC50), 48 µM.

Compound `C[C@@H]1O[C@@H](OC[C@H]2O[C@@H](Oc3c(-c4ccc(O)c(O)c4)oc4cc(O)cc(O)c4c3=O)[C@H](O)[C@@H](O)[C@@H]2O)[C@H](O)[C@H](O)[C@H]1O` [RUTIN] registered a half-inhibitory concentration (IC50) in data set [1] of 41.9 µM.
